Reference: ChEMBL document CHEMBL4043093, “2-Oxo-3, 4-dihydropyrimido[4, 5-d]pyrimidinyl derivatives as new irreversible pan fibroblast growth factor receptor (FGFR) inhibitors” (Eur J Med Chem, 2017)

What was measured:
[1] = target: Serine/threonine-protein kinase SIK3 (Homo sapiens) (UniProt Q9Y2K2); experiment: Inhibition of wild-type human partial length QSK (A90 to L395 residues) expressed in HEK293 cells assessed as residual activity at 1000 nM after 30 mins by Kinomescan method relative to control; format: cell-based
[2] = target: Mitogen-activated protein kinase kinase kinase 14 (Homo sapiens) (UniProt Q99558); experiment: Inhibition of wild-type human partial length NIK (L318 to P947 residues) expressed in HEK293 cells assessed as residual activity at 1000 nM after 30 mins by Kinomescan method relative to control; format: cell-based
[3] = target: Tyrosine-protein kinase Srms (Homo sapiens) (UniProt Q9H3Y6); experiment: Inhibition of wild-type human partial length SRMS (L208 to P488 residues) expressed in HEK293 cells assessed as residual activity at 1000 nM after 30 mins by Kinomescan method relative to control; format: cell-based
[4] = test system: Tyrosine-protein kinase ABL1 (Homo sapiens), P00519 [T315I]; experiment: Inhibition of human phosphorylated ABL1 T315I mutant (S229 to K512 residues) expressed in HEK293 cells assessed as residual activity at 1000 nM after 30 mins by Kinomescan method relative to control; format: cell-based
Outline: (§1)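 Single-point screen at a fixed 1 µM, run within a 456-kinase DiscoveRx KINOMEscan panel. Each kinase's read-out is Percent Control, i.e. signal relative to a control without compound. Hits were scored by a Percent Control < 35 cut-off, and an S(35) selectivity score was calculated across the non-mutant kinases.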

[5] = test system: Mast/stem cell growth factor receptor Kit (Homo sapiens), P10721 [V559D,V654A]; experiment: Inhibition of human partial length KIT V559D/V654A double mutant (Y545 to D952 residues) expressed in Escherichia coli BL21 assessed as residual activity at 1000 nM after 30 mins by Kinomescan method relative to control
Sequence of Mast/stem cell growth factor receptor Kit (Homo sapiens), P10721 [V559D,V654A] (P10721 whole entry V559D/V654A, the tested form may be a part): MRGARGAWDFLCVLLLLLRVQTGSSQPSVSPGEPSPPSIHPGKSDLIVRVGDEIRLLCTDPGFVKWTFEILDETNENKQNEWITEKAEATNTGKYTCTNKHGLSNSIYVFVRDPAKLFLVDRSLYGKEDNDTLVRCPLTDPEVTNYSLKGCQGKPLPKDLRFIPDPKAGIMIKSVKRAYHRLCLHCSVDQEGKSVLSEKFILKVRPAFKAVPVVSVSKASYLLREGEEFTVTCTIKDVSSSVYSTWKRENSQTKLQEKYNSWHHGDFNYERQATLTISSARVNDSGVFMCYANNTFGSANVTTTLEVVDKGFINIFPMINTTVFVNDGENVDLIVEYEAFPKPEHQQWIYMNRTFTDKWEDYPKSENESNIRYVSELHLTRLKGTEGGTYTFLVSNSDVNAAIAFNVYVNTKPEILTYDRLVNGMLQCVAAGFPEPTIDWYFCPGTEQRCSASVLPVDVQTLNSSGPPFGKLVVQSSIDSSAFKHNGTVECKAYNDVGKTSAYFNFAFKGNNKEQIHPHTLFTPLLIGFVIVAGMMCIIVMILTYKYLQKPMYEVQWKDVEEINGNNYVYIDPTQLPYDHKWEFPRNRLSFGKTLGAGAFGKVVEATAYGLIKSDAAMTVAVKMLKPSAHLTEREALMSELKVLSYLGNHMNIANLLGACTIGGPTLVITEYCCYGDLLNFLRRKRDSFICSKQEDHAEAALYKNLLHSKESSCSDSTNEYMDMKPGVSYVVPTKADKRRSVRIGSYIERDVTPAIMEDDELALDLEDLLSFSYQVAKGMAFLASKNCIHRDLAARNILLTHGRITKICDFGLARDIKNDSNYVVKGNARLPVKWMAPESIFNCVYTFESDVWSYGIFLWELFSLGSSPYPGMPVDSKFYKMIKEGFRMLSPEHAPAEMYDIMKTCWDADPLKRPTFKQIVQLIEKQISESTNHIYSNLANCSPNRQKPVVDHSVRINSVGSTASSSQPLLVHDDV
Outline: (§2)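 KINOMEscan binding panel of 456 kinases, with the test compound at a single concentration of 1 µM. Read-out is Percent Control.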

[6] = target: Phosphatidylinositol 4-phosphate 5-kinase type-1 alpha (Homo sapiens) (UniProt Q99755); experiment: Inhibition of wild-type human full length PIP5K1A (M1 to H562 residues) expressed in Escherichia coli BL21 assessed as residual activity at 1000 nM after 30 mins by Kinomescan method relative to control
Sequence of Phosphatidylinositol 4-phosphate 5-kinase type-1 alpha (Homo sapiens) (Q99755 whole entry, the tested form may be a part): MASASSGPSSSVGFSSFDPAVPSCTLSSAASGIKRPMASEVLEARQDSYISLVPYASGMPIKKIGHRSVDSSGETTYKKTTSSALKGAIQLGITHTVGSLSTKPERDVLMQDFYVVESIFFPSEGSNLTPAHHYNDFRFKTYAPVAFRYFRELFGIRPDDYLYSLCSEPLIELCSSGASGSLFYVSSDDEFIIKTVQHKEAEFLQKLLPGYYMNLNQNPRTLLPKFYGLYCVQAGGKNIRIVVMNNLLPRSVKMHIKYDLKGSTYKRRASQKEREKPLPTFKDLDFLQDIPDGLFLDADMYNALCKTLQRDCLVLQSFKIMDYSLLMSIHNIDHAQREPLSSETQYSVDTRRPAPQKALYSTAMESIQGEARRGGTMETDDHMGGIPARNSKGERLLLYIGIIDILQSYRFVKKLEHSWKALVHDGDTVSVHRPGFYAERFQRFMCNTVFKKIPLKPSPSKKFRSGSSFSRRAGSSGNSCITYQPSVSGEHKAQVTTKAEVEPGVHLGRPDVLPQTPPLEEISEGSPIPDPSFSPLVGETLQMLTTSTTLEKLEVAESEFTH
Outline: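 Single-concentration screen at 1 µM against a 456-kinase panel (KINOMEscan). Read-out is Percent Control for each kinase. Across the 403 non-mutant kinases, an S(35) selectivity score was derived as the fraction of kinases with Percent Control < 35.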

[7] = target: Cyclin-dependent kinase 16 (Homo sapiens) (UniProt Q00536); experiment: Inhibition of wild-type human partial length PCTK1 (G160 to A474 residues) expressed in HEK293 cells assessed as residual activity at 1000 nM after 30 mins by Kinomescan method relative to control; format: cell-based
[8] = target: Insulin-like growth factor 1 receptor (Homo sapiens) (UniProt P08069); experiment: Inhibition of wild-type human partial length IGF1R (L972 to D1294 residues) expressed in Escherichia coli BL21 assessed as residual activity at 1000 nM after 30 mins by Kinomescan method relative to control
[9] = target: Serine/threonine-protein kinase PAK 1 (Homo sapiens) (UniProt Q13153); experiment: Inhibition of wild-type human partial length PAK1 (S149 to H545 residues) expressed in Escherichia coli BL21 assessed as residual activity at 1000 nM after 30 mins by Kinomescan method relative to control
Sequence of Serine/threonine-protein kinase PAK 1 (Homo sapiens) (Q13153 whole entry, the tested form may be a part): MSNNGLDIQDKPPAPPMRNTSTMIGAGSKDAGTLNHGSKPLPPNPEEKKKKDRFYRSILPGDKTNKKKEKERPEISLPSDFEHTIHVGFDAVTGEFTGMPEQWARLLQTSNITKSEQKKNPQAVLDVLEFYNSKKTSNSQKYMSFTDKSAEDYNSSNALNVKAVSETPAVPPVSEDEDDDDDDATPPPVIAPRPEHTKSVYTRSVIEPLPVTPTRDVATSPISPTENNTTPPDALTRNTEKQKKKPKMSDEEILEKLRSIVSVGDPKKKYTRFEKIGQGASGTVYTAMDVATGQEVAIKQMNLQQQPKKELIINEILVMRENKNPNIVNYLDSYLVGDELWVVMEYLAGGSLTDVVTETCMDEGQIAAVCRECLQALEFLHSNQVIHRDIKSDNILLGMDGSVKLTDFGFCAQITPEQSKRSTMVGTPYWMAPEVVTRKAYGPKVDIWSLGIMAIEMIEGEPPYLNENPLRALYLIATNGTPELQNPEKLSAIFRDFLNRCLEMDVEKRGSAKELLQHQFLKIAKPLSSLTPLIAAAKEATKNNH

[10] = target: Rhodopsin kinase GRK1 (Homo sapiens) (UniProt Q15835); experiment: Inhibition of wild-type human full length GRK1 (M1 to S563 residues) expressed in HEK293 cells assessed as residual activity at 1000 nM after 30 mins by Kinomescan method relative to control; format: cell-based
Outline: (§3)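 Single-concentration screen at 1 µM across a 456-kinase KINOMEscan panel. The read-out is Percent Control for each kinase.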

[11] = target: Phosphatidylinositol 4-phosphate 5-kinase type-1 gamma (Homo sapiens) (UniProt O60331); experiment: Inhibition of wild-type human partial length PIP5K1C (M1 to T668 residues) expressed in HEK293 cells assessed as residual activity at 1000 nM after 30 mins by Kinomescan method relative to control; format: cell-based
[12] = species on record: Homo sapiens; experiment: Inhibition of human partial length FLT3 ITD/D835V double mutant expressed in Escherichia coli BL21 assessed as residual activity at 1000 nM after 30 mins by Kinomescan method relative to control; outline: as §2
[13] = target: Phosphatidylinositol 4-kinase beta (Homo sapiens) (UniProt Q9UBF8); experiment: Inhibition of wild-type human full length PIK4CB (M1 to M828 residues) expressed in HEK293 cells assessed as residual activity at 1000 nM after 30 mins by Kinomescan method relative to control; format: cell-based; outline: as §3
[14] = target: Ephrin type-B receptor 1 (Homo sapiens) (UniProt P54762); experiment: Inhibition of wild-type human partial length EPHB1 (P589 to T911 residues) expressed in Escherichia coli BL21 assessed as residual activity at 1000 nM after 30 mins by Kinomescan method relative to control
Sequence of Ephrin type-B receptor 1 (Homo sapiens) (P54762 whole entry, the tested form may be a part, canonical isoform): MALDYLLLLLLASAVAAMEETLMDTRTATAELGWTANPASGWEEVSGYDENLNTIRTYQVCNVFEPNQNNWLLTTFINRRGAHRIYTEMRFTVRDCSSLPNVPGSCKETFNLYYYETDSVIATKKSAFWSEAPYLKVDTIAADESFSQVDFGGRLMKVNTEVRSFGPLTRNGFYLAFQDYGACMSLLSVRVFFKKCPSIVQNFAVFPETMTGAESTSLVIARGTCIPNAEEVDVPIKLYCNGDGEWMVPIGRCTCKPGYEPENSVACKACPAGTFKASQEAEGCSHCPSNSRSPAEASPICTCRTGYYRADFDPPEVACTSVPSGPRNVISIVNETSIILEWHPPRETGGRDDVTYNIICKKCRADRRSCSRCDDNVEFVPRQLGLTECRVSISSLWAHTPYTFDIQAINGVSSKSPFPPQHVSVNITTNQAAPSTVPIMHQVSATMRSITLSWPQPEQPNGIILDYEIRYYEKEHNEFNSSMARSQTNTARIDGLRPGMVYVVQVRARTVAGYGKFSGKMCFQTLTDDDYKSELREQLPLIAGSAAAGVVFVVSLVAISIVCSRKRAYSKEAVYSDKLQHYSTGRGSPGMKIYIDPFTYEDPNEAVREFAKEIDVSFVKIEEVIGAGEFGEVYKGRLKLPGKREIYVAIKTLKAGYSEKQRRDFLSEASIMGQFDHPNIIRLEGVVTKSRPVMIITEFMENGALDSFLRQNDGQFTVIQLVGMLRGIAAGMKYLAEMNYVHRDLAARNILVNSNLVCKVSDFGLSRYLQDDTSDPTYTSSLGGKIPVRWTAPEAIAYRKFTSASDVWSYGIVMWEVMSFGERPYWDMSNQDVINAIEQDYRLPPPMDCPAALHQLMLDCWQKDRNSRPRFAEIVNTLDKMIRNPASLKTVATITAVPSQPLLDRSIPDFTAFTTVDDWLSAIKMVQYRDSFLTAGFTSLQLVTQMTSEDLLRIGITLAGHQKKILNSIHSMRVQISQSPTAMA

[15] = target: Phosphatidylinositol 4,5-bisphosphate 3-kinase catalytic subunit delta isoform (Homo sapiens) (UniProt O00329); experiment: Inhibition of wild-type human partial length PIK3CD (R108 to Q1044 residues) expressed in HEK293 cells assessed as residual activity at 1000 nM after 30 mins by Kinomescan method relative to control; format: cell-based
[16] = target: Serine/threonine-protein kinase BRSK2 (Homo sapiens) (UniProt Q8IWQ3); experiment: Inhibition of wild-type human full length BRSK2 (M1 to L674 residues) expressed in Escherichia coli BL21 assessed as residual activity at 1000 nM after 30 mins by Kinomescan method relative to control; outline: as §1
Sequence of Serine/threonine-protein kinase BRSK2 (Homo sapiens) (Q8IWQ3 whole entry, the tested form may be a part): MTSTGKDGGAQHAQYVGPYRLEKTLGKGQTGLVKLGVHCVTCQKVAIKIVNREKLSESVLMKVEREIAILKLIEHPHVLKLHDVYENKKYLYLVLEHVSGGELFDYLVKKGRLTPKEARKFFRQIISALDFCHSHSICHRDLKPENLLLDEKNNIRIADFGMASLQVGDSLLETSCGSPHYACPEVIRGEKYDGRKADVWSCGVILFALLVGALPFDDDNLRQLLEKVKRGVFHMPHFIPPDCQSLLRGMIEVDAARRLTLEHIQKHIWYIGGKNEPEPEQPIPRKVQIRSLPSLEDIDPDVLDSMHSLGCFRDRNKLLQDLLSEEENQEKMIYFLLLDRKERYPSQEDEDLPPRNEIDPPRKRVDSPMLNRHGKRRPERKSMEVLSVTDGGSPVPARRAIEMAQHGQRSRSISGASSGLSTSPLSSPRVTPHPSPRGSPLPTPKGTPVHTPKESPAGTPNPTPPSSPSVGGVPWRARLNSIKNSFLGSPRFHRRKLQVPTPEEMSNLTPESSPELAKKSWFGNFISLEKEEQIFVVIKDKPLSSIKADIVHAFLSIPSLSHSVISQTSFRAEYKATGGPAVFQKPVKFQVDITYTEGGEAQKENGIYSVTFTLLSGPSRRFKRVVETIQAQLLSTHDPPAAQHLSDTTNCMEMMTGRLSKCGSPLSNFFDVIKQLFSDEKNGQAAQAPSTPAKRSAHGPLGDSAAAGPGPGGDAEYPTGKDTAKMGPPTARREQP

[17] = target: Mitogen-activated protein kinase kinase kinase 3 (Homo sapiens) (UniProt Q99759); experiment: Inhibition of wild-type human partial length MAP3K3 (E320 to Y626 residues) expressed in HEK293 cells assessed as residual activity at 1000 nM after 30 mins by Kinomescan method relative to control; format: cell-based
[18] = target: Cyclin-dependent kinase 4/cyclin D1 (Homo sapiens) (UniProt P11802+P24385); experiment: Inhibition of wild-type human full length CDK4/cyclinD1 (M1 to E303 residues) expressed in HEK293 cells assessed as residual activity at 1000 nM after 30 mins by Kinomescan method relative to control; format: cell-based; outline: as §1
[19] = target: Serine/threonine-protein kinase D2 (Homo sapiens) (UniProt Q9BZL6); experiment: Inhibition of wild-type human partial length PRKD2 (A519 to E838 residues) expressed in Escherichia coli BL21 assessed as residual activity at 1000 nM after 30 mins by Kinomescan method relative to control
Sequence of Serine/threonine-protein kinase D2 (Homo sapiens) (Q9BZL6 whole entry, the tested form may be a part): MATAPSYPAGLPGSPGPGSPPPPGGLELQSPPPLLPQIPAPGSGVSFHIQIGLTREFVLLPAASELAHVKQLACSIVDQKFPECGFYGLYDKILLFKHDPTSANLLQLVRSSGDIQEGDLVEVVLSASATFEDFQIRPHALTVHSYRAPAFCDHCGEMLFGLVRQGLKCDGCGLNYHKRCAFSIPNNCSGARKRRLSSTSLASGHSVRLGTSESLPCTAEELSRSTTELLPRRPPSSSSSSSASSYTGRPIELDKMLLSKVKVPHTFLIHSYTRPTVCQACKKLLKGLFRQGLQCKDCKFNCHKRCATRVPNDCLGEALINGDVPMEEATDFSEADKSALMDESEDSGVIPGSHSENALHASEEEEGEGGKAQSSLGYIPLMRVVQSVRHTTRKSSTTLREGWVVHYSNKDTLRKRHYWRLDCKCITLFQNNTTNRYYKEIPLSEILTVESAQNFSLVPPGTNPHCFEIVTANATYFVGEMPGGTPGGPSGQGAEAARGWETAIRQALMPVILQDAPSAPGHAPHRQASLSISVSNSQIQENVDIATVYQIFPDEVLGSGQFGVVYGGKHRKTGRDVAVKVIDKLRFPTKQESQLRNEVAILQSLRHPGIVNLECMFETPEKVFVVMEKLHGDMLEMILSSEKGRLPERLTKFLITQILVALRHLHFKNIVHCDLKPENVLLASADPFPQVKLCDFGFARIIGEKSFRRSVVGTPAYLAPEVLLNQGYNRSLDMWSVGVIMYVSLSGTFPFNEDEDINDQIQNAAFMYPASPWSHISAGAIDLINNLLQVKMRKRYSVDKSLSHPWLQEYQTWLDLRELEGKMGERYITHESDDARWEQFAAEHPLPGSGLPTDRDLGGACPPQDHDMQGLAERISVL

[20] = target: Serine/threonine-protein kinase MARK2 (Homo sapiens) (UniProt Q7KZI7); experiment: Inhibition of wild-type human partial length MARK2 (M1 to R450 residues) expressed in Escherichia coli BL21 assessed as residual activity at 1000 nM after 30 mins by Kinomescan method relative to control
[21] = target: Aurora kinase A (Homo sapiens) (UniProt O14965); experiment: Inhibition of wild-type human partial length AURKA (E122 to K401 residues) expressed in HEK293 cells assessed as residual activity at 1000 nM after 30 mins by Kinomescan method relative to control; format: cell-based

COc1cc(OC)c(Cl)c(N2Cc3cnc(Nc4ccc(F)cc4)nc3N(C3CCN(C(=O)/C=C/CN(C)C)CC3)C2=O)c1Cl
Activity [1]: 100% | Activity [2]: 93% | Activity [3]: 100% | Activity [4]: 97% | Activity [5]: 99% | Activity [6]: 100% | Activity [7]: 100% | Activity [8]: 83% | Activity [9]: 100% | Activity [10]: 79% | Activity [11]: 92% | Activity [12]: 98% | Activity [13]: 96% | Activity [14]: 100% | Activity [15]: 93% | Activity [16]: 99% | Activity [17]: 1.9% | Activity [18]: 100% | Activity [19]: 98% | Activity [20]: 90% | Activity [21]: 100%
